This passage reports inhibition and rT3 Production results from ChEMBL document CHEMBL1122850, “Synthesis of 6-anilino-2-thiouracils and their inhibition of human placenta iodothyronine deiodinase” (J Med Chem, 1985).

The target of assay [1] is T1, Thyroxine 5-deiodinase (Homo sapiens) (UniProt P55073).
T1 sequence (whole entry): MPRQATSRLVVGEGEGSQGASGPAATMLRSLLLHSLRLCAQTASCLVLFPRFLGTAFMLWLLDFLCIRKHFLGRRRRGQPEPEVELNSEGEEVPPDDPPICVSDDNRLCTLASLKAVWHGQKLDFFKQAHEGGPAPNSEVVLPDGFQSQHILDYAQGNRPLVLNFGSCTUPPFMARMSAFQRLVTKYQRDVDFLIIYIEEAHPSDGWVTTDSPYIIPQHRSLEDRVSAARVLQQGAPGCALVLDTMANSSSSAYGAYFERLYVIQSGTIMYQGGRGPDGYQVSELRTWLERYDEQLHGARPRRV
Put plainly: Inhibition of Human Placenta Inner-Ring Iodothyronine 5-deiodinase at the compound concentration of 5 mM. A digest of the protocol: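 Human placenta microsomal fraction (225 μg/tube) incubated 60 min at 37 °C with 290 pmol T4 in 0.1 M potassium phosphate–0.01 M EDTA, pH 7.4, with 0.25 mM DTT. Inhibitors at 5 mM, diluted from 30 mM stocks in 0.04 M NaOH. rT3 formed measured by radioimmunoassay. Inhibition relative to uninhibited control, quadruplicate incubations.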

Assay [2] deals with T1, Thyroxine 5-deiodinase (Homo sapiens). Put plainly: Inhibition of Human placenta inner-ring Iodothyronine 5-deiodinase activity measured as rT3 production in presence of DTT concentrations of 100 mM. In a few lines:
(§1)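 Placenta microsomes (225 μg/tube) incubated with 290 pmol T4 in 0.1 M potassium phosphate–0.01 M EDTA (pH 7.4), 60 min, 37 °C. DTT varied over 0.2–100 mM in place of 0.25 mM. Inhibitor present at 5 mM. rT3 production (pmol/tube) measured by radioimmunoassay and compared with control tubes without inhibitor. Quadruplicate incubations.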

The target is the same in assay [3]. Put plainly: Inhibition of Human placenta inner-ring Iodothyronine 5-deiodinase activity measured as rT3 production in presence of DTT concentrations of 12.5 mM. In a few lines: as §1
Assay [4] shares this target. Put plainly: Inhibition of Human placenta inner-ring Iodothyronine 5-deiodinase activity measured as rT3 production in presence of DTT concentrations of 1.56 mM. A digest of the protocol: as §1
Assay [5] shares this target. Description: Inhibition of Human placenta inner-ring Iodothyronine 5-deiodinase activity measured as rT3 production in presence of DTT concentrations of 0.2 mM. A digest of the protocol:
as §1

For the compound `CCc1ccc(Nc2cc(O)nc(S)n2)cc1`, in assay [1], the inhibition amounted to 85%.
Regarding `CCCCc1ccc(Nc2cc(=O)n(C)c(=S)[nH]2)cc1`, the inhibition in assay [1] amounted to 20%.
In the case of `CCCCc1ccc(Nc2cc(O)nc(S)n2)cc1`, the rT3 Production in assay [2] came to 4.1 pmol/tube; in assay [3], 2.5 pmol/tube; in assay [4] it was 0.8 pmol/tube; in assay [5], 0.2 pmol/tube. This compound gave an inhibition in assay [1] of 96%.
In assay [1], `Nc1cc(O)nc(S)n1` yielded an inhibition of 16%.
For `CCCc1cc(=O)[nH]c(=S)[nH]1`, the rT3 Production in assay [2] stood at 104 pmol/tube; in assay [3], 43.3 pmol/tube; in assay [4], 13.3 pmol/tube; in assay [5], 2.6 pmol/tube. In assay [1], this compound gave an inhibition of 29%.
`Cn1c(=S)[nH]c(N)c(Cc2ccccc2)c1=O` had an inhibition in assay [1] of 79%.
Same read-out and setting: next, `CCc1ccc(Nc2cc(=O)n(C)c(=S)[nH]2)cc1`: 0%; `Oc1cc(Nc2ccccc2)nc(S)n1`: 31%; `CCc1ccc(Nc2cc(=O)[nH]c(=S)n2C)cc1`: 2%.

What is called inhibition is the share of the control response that was lost under treatment. Lower therefore signals a weak effect.
